Published values of several laboratories.
Lines come from different studies, so protocols differ.
Target: Cyclin-dependent kinase-like 1 (CDKL1, Homo sapiens, UniProt Q00532)

CNC(=O)[C@@H]1CC[C@@H](n2c(-c3ccc4cnccc4c3)nc3ccc(C(=O)NCc4cccc(C(N)=O)c4)cc32)C1 — remaining binding (binding, competition with immobilised ligand; 1 µM): 90%
O=C(c1ccc(Nc2nccc(-c3cc4ccccc4s3)n2)cc1)N1CCC(N2CCCC2)CC1 — remaining binding (binding, competition with immobilised ligand; 1 µM): 71%
CCN1CCN(Cc2ccc(C(=O)Nc3ccc(C)c(Oc4ccc5c(c4)CC(=O)N5)c3)cc2C(F)(F)F)CC1 — remaining binding (binding, competition with immobilised ligand; 1 µM): 100%
c1cnn2ncc(-c3ccnc(N4CCC45COC5)n3)c2c1 — remaining binding (binding; 1 µM): 59%
C[C@@H](c1ccc(-n2cnc3c(N)ncnc32)cc1)N1CCc2nn(C)c(Cc3ccccc3)c2C1=O — remaining binding (binding, competition with immobilised ligand; 0.1 µM): 58%
COc1ccnn2ncc(-c3ccnc(N(C)C)n3)c12 — remaining binding (binding; 1 µM): 87%
O=C(NCCCN1CCOCC1)c1ccc(Nc2ncc(Cl)c(-c3ccc(Cl)s3)n2)cc1 — remaining binding (binding, competition with immobilised ligand; 1 µM): 36%
CN(C)c1nccc(-c2cnc3ncccn23)n1 — remaining binding (binding; 1 µM): 100%
Cc1cc(-n2nc(Cc3cc(F)cc(C(F)(F)F)c3)nc2C)ccc1C(N)=O — remaining binding (cell-free assay, competition with immobilised ligand; 1 µM): 71%
O=C(NCC1CCOCC1)c1n[nH]cc1NC(=O)c1c(F)cccc1F — remaining binding (binding, competition with immobilised ligand; 1 µM): 77%
c1cncc(-c2cccc(Nc3nccc(NC4CCCCC4)n3)c2)c1 — remaining binding (binding, competition with immobilised ligand; 10 µM): 70%
CC(=O)Nc1c(C(C)=O)c(=O)n(C)c2nc(-c3ccc(Cl)cc3Cl)c(-c3ccc(Cl)cc3)cc12 — remaining binding (cell-free assay, competition with immobilised ligand; 1 µM): 100%
C=CC(=O)N1CCC(C(=O)NCC(=O)N2CCN(c3nc(-c4cnc(N)nc4C(F)F)nc(N4CCOCC4)n3)CC2)CC1 — remaining binding (binding, competition with immobilised ligand; 1 µM): 90%
C[C@H](c1ccnc(Nc2nc3ccc(-c4cc(N(C)C)ncn4)cc3[nH]2)c1)N1CCN(C(=O)CC(F)(F)F)CC1 — remaining binding (binding, competition with immobilised ligand; 0.1 µM): 100%
Nc1ncc2c(n1)-c1c([nH]c3ccc(C#CC4CC4)cc13)CCCC2 — remaining binding (binding, competition with immobilised ligand; 1 µM): 81%
CCS(=O)(=O)c1cc2cc(C[C@](O)(CC(C)(C)c3ccc(F)cc3C(N)=O)C(F)(F)F)[nH]c2cn1 — remaining binding (cell-free assay, competition with immobilised ligand; 1 µM): 81%
C[C@@H]1CCN(c2nccc(-c3cnn4ncccc34)n2)C1 — remaining binding (binding; 1 µM): 70%
c1ccc(N2CCN(Cc3nc4ccccc4[nH]3)CC2)nc1 — remaining binding (binding, competition with immobilised ligand; 1 µM): 78%
O=C(c1ccc(Nc2ncc(Cl)c(-c3cc4ccccc4s3)n2)cc1)N1CCC(N2CCCC2)CC1 — remaining binding (binding, competition with immobilised ligand; 1 µM): 51%
CNCc1ccccc1-c1csc([C@@H](C)Nc2nc(C)nc3cc(OC)c(OC)cc23)c1 — remaining binding (cell-free assay, competition with immobilised ligand; 1 µM): 93%
CN(C)c1nccc(-c2cnn3ncccc23)n1 — remaining binding (binding; 1 µM): 89%
